Experimental data taken from ChEMBL document CHEMBL4513216, “Probing the Open Global Health Chemical Diversity Library for Multistage-Active Starting Points for Next-Generation Antimalarials” (ACS Infect Dis, 2020).

assay: Toxicity liver stage against HepG2, at 10uM; type: cell-based; parameters: test concentration 10 uM, cell line HepG2-A16-CD81EGFP; conditions: human, HepG2-A16-CD81EGFP cells; read-out: INHIBITION
Summary of the method: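 Uninfected HepG2-A16-CD81EGFP cells, 3 × 10^3 per well, 1536-well, plated on prespotted compound at 10 μM final, parasite-free screening media added to match infected plates; puromycin 10 μM positive, DMSO 0.5% negative; run in parallel with 48 h PbLuc assay at 37 °C, 5% CO2; viability by CellTiter-Glo luminescence, normalized to controls.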

Point of comparison: `CC(C)n1ccnc1C1CCN(Cc2ccc(Cl)s2)CC1`, cytotoxicity at 10 µM -7.09%. Against it:
- OCc1csc(N2CCCC(CO)(Cc3cccc(Cl)c3)C2)n1 (stereo not given) — higher, 8.87%
- O=C(c1ccc2nccn2c1)N(CCO)Cc1ccccc1F — higher, 5.27%
- O=C(O)C1(Oc2cccc(F)c2)CCN(C2CCOCC2)CC1 — lower, -7.16%
- CCCN1CCN(C(=O)c2ccc3ccccc3n2)[C@H]2CS(=O)(=O)C[C@H]21 — higher, -3.31%
- Cc1ccc2[nH]c(=O)c(CN(C)Cc3cc(C4CC4)[nH]n3)cc2c1 — higher, -3.07%
- CN(C)CCC1CN(C(=O)c2cccc3c2OCC3)CCO1 (stereo not given) — higher, 2.13%
- O=C(N1CCCC1)N1CCCC(c2nccn2Cc2ccncc2)C1 (stereo not given) — higher, 8.2%
- Cc1nnc(NC(=O)N2CCN(Cc3ccc(F)cc3)C(=O)C2)s1 — higher, -0.392%
- Cc1c(Cl)c(C(=O)N2C[C@@H](C(=O)O)[C@H](c3cccnc3)C2)nn1C — higher, 6.21%
- c1ccc(-c2cc(CN3CCCCCC3c3ccco3)on2)nc1 (stereo not given) — higher, -6.19%
- COc1cc(NC2CCN(C3CCS(=O)(=O)CC3)CC2)ncn1 — higher, 1.64%
- CNC(=O)[C@@H]1C[C@@H](N)CN1C(=O)CCSCc1ccccc1 — higher, 6.7%
- Cn1ncc2c(N3CCN(CCO)CC3)nc(C3CCCC3)nc21 — higher, -4.07%
- O=C(O)[C@@H]1CN(CCOCCO)C[C@H]1c1ccccc1 — higher, -2.33%
- N#Cc1ccc(C(=O)N2CCC3(CC2)C(=O)Nc2ccccc23)cn1 — higher, 13.5%
- Cc1nc2c(c(N3CC=CC3)n1)CCN(Cc1ccoc1)CC2 — higher, -6.51%
- CC(C)c1ccc(-c2nonc2N)cc1 — higher, -3.25%
- COc1c(C2CCCN2C(=O)c2cnc(C)cn2)c(C)nn1C (stereo not given) — higher, 2.58%
- CC(=O)N(C)c1nc(CN2CCCC2Cn2nc(C)cc2C)cs1 (stereo not given) — lower, -10.3%
- Cc1nc(NC(=O)CCc2c(C)nc3cc(O)nn3c2C)sc1C — lower, -13.5%
- COc1cc(CCC(=O)NC2CCN(C)CC2)ccc1OCC(F)(F)F — lower, -8.82%
- Cc1ccc(C2=CCN(C(=O)C3CCN(C)C(=O)C3)CC2)cc1 (stereo not given) — lower, -12.1%
- CC(C)CN(C)Cc1nc2c(cnn2C)c(=O)[nH]1 — lower, -12.3%
- CC(C)c1nnc(NC(=O)NC2CCN(Cc3ccccc3)C2)s1 (stereo not given) — lower, -11.2%
- NC(=O)Cn1cc(NC(=O)N2CCSCC2)cn1 — lower, -9.95%
- Cn1cc(C2CCCN2CCc2nc3ccccc3c(=O)[nH]2)cn1 (stereo not given) — lower, -12.9%
- Cc1cc(C)c(CNC(=O)N2CCCC2c2ccccn2)c(=O)[nH]1 (stereo not given) — higher, 1.17%
- CC(=O)N1CCN(C(=O)CN2CCCC2Cn2nc(C)cc2C)CC1 (stereo not given) — lower, -12.2%
- O=C(NCCNc1ncccn1)N1CCN(c2nccs2)CC1 — lower, -13.8%
- CC1COCCN1Cc1nc(-c2cccc(Br)c2)no1 (stereo not given) — higher, -3.04%
- Cc1cccc(CC(=O)N2CCN(c3nccn3C)CC2)c1 — higher, 8.68%
- COCCN1CC2(CCN(C(=O)c3ccno3)CC2)c2ccccc21 — higher, 0.729%
- O=C(c1ccc(O)cc1)N1C[C@@H]2OCCN(c3ncccn3)[C@@H]2C1 — higher, 6.72%
- CCS(=O)(=O)N1C[C@@H](Oc2ccccn2)[C@H]2OCCC[C@H]21 — higher, 5.08%
- Cc1noc(C)c1CN1CCn2cc(CN3CCCC3)nc2C1 — higher, 5.37%
- Cn1cnc2c(N3CCCC3)nc(C3CCN(CC4CC4)CC3)cc21 — higher, -5.26%
- Cc1ccc(CN2C[C@@H](OCc3csc(C)n3)[C@H]3COC[C@H]32)s1 — higher, -5.21%
- O=C(O)c1cc2c(nc1N1CCCC1)CCN(C1CCOCC1)CC2 — higher, 3.02%
- Cc1noc(C)c1CN1C[C@@H](OCc2ccccn2)[C@H]2OCCC[C@H]21 — higher, -3.14%
- CC(C)CN1C[C@H]2CCN(c3ncccn3)CC[C@H]2S1(=O)=O — lower, -11.2%
- O=C(NC1CC1)[C@H]1C[C@H]2OCC[C@H]2N(Cc2ccc(F)cc2)C1 — higher, 3.62%
- O[C@@H]1CCN(CC2CC2)[C@H]1Cc1ccccc1 — higher, 3.57%
- FC(F)(F)c1cccc(-c2c[nH]c(C3CCCN3)n2)c1 (stereo not given) — higher, -3.25%
- COCC1CC2(CCNCC2)CN1Cc1csc(C)n1 (stereo not given) — higher, 5.77%
- O=C(NCc1cn2c(n1)CN(Cc1cccc(F)c1)CC2)C1CCC1 — higher, 8.79%
- CO[C@@H]1CCN(C(=O)c2ccccn2)[C@H]1Cc1ccccc1 — higher, 4.89%
- Cc1ccc(CN2C[C@@H]3CCCO[C@@H]3[C@H](N(C)Cc3ccco3)C2)s1 — higher, 3.88%
- CO[C@H]1CN(C(=O)c2cccnc2)[C@@H]2CCCO[C@H]12 — higher, 5%
- CN(Cc1ccco1)C[C@H]1OC[C@@H]2CCN(Cc3ccccn3)C[C@@H]21 — higher, -3.22%
- c1cc(CN2CCO[C@@H]3CNC[C@@H]32)cs1 — higher, 9.22%
- CC(C)CCn1c(=O)[nH]c2cn(-c3ccc(F)cc3)c(=O)n21 — higher, 2.97%
- O=C1[C@@H]2CC[C@@H](CN(C3CSCCSC3)C2)N1Cc1cscn1 — lower, -15.1%
- O=C1OCCN1CC(=O)N1C[C@@H]2CC[C@H]1CN(Cc1cscn1)C2 — higher, -5.41%
- COCCN1C(=O)CCC12CCC(NC(=O)c1cnccn1)CC2 (stereo not given) — higher, -6.19%
